Consider 12 molecules from ChEMBL document CHEMBL5126676, “Identification of Inhibitors of the Schistosoma mansoni VKR2 Kinase Domain” (ACS Med Chem Lett, 2022).

In general, Kd refers to the concentration at which binding is half-saturated. Broadly, the IC50 is the concentration that gives 50% inhibition.

Calls of active or inactive are those of the source. No cut-off for these calls is given here.

Test [1] has as its target T1, Venus kinase receptor 2 (Schistosoma mansoni, UniProt D5JEH1). As to the kind of experiment: Binding affinity to Schistosoma mansoni N-terminal His6-tagged full-length VKR2 kinase domain expressed in baculovirus infected Sf9 insect cells in presence of ATPgammaS by SPR analysis. In general terms: SPR reads the build-up and loss of mass on a sensor chip optically.
The target of test [2] is T1, Venus kinase receptor 2. The test can be described thus: Inhibition of Schistosoma mansoni N-terminal His6-tagged full-length VKR2 kinase domain expressed in baculovirus infected Sf9 insect cells assessed as reduction in autophosphorylation measured after 30 mins in presence of ATP by ADP-glo kinase assay. In outline:
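Autophosphorylation of the SmVKR2 kinase domain, used as the read-out because no substrate is known, with 10 μM ATP. Concentration–response curves were run in triplicate, and IC50 was fitted from them; the paper plots mean ± SD.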
In general terms: ADP-Glo first removes unused ATP, then detects ADP through luciferase.

The test system of test [3] is Schistosoma mansoni. The test can be described thus: Antischistosomal activity against adult Schistosoma mansoni assessed as reduction in worm movement at 10 uM measured after 2 to 24 hrs by inverted microscopy. Format: functional, organism-based. Particulars: time 2-24 hrs. In outline:
(§1)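 Adult S. mansoni worms exposed ex vivo to 10 μM compound. Observed at 2, 5 and 24 h and scored with an observation-based severity system. Descriptors recorded: degenerating, uncoordinated, slow, on sides (no adherence to the well floor by oral or ventral sucker), and tegument blebs. Three to five biological singleton assays.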

Test [4] relates to Schistosoma mansoni. As to the kind of experiment: Antischistosomal activity against adult Schistosoma mansoni assessed as reduction in worm motility at 10 uM measured after 2 to 24 hrs by worm assay. The format is functional, organism-based. Particulars: time 2-24 hrs. The procedure, abridged:
(§2)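 Ex vivo adult S. mansoni were incubated with 10 μM compound. Average worm motility per well was recorded by WormAssay over time at 2, 5 and 24 h. Three to five biological assays. Significance was tested by two-tailed Student's t-test.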

Test [5] has as its system Schistosoma mansoni. The test can be described thus: Antischistosomal activity against adult Schistosoma mansoni assessed as reduction in worm motility at 10 uM measured after 2 hrs by inverted microscopy. The format is functional, organism-based. The procedure, abridged:
as §1

Test [6] has as its system Schistosoma mansoni. The test can be described thus: Antischistosomal activity against adult Schistosoma mansoni assessed as loss of worm ability to adhere to well floor at 10 uM measured after 2 hrs by inverted microscopy. Format: functional, organism-based. The procedure, abridged:
as §1

For test [7], the system named is Schistosoma mansoni. The test can be described thus: Antischistosomal activity against adult Schistosoma mansoni assessed as worm degeneration at 10 uM measured after 24 hrs by inverted microscopy. Format: functional, organism-based. The procedure, abridged:
as §1

Test [8] concerns Schistosoma mansoni. The test can be described thus: Antischistosomal activity against adult Schistosoma mansoni assessed as damage to the tegument by measuring blebbing at 10 uM measured after 24 hrs by inverted microscopy. The format is functional, organism-based. The procedure, abridged: as §1
Test [9] deals with Schistosoma mansoni. As to the kind of experiment: Antischistosomal activity against adult Schistosoma mansoni assessed as damage to the tegument by measuring bubbling at 10 uM measured after 24 hrs by inverted microscopy. The format is functional, organism-based. The procedure, abridged: as §1
For test [10], the system named is Schistosoma mansoni. The test can be described thus: Antischistosomal activity against adult Schistosoma mansoni assessed as reduction in worm motility at 10 uM by worm assay. Particulars: time 2-24 hrs, TDE = time-dependent effect. Format: functional, organism-based. The procedure, abridged:
as §2

T1 sequence (D5JEH1 whole entry, the tested form may be a part): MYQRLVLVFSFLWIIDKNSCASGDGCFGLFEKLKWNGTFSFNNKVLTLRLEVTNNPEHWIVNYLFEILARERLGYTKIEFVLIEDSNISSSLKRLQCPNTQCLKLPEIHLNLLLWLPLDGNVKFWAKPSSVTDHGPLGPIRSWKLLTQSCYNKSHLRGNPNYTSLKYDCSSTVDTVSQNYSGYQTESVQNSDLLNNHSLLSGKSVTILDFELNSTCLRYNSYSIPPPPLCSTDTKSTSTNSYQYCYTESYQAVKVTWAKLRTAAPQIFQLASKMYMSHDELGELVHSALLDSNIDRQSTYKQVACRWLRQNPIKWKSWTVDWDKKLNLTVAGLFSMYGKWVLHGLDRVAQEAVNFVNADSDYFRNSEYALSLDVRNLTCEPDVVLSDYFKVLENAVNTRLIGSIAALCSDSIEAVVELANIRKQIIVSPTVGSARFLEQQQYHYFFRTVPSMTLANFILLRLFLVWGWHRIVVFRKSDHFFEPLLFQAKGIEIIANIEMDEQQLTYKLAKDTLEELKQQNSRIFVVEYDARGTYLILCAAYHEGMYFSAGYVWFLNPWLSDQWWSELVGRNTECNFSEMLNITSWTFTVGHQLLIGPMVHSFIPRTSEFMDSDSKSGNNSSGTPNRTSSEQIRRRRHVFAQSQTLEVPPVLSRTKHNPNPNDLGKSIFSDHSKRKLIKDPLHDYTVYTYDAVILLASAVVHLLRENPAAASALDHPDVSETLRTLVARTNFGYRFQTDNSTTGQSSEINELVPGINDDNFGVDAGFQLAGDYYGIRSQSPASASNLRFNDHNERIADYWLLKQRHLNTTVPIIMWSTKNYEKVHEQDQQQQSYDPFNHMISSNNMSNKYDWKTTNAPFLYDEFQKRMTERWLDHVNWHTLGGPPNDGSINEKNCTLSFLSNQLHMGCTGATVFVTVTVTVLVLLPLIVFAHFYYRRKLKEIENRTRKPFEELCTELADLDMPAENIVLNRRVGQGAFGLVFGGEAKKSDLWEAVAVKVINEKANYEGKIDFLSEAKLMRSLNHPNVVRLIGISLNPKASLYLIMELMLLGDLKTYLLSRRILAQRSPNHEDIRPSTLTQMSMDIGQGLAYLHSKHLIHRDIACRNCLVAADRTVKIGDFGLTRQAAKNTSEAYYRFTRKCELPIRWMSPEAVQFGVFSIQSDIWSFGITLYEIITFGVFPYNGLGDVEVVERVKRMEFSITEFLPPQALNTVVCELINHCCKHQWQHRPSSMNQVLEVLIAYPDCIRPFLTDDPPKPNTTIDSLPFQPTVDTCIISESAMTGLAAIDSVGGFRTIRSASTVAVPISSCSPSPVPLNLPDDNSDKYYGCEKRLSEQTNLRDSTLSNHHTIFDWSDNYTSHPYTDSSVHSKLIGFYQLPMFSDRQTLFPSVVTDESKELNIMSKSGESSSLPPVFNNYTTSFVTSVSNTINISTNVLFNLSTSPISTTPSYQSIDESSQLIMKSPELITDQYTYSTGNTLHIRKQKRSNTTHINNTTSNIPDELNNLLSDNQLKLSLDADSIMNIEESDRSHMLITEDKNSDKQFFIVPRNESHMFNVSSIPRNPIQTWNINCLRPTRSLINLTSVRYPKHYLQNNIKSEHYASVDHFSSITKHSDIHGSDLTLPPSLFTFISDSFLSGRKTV

As to `CN(C)CCNS(=O)(=O)c1ccc(-c2ccnc3[nH]ccc23)cc1`, at Venus kinase receptor 2 [1], the Kd worked out at 8.2 µM.
Consider `CNC(=O)c1ccccc1Nc1nc(Nc2cccc(CS(C)(=O)=O)c2)ncc1C`, for which the Kd on Venus kinase receptor 2 [1] is 0.44 µM. In addition, the IC50 at Venus kinase receptor 2 [2] was 6.47 µM.
Regarding `Cc1n[nH]c2cc(Nc3ccnc(Nc4cccc(CN5CCOCC5)c4)n3)ccc12`, the Kd on Venus kinase receptor 2 [1] amounted to 39 µM.
On the same count and under the same terms, to `CS(=O)(=O)Nc1ccc(-c2ccnc3[nH]ccc23)cc1` belongs 7.8 µM.
Turning to `O=C(Nc1n[nH]c2cnc(-c3ccc(O)cc3)cc12)C1CC1`, the Kd at Venus kinase receptor 2 [1] was 170 µM. For the same molecule, the outcome in the test on Schistosoma mansoni [3] and in the test with Schistosoma mansoni [4] was Active.
Regarding `NCCNS(=O)(=O)c1ccc(-c2ccnc3[nH]ccc23)cc1`, the Kd at Venus kinase receptor 2 [1] is 2.53 µM.
Same read-out and setting: to `NC(=O)Nc1sc(-c2ccc(F)cc2)cc1C(N)=O` belongs 16 µM.
For the molecule `CC(C)Oc1ccc2c(-c3ccnc(Nc4ccc(N5CCN(C)CC5)cc4)n3)cnn2n1`, the Kd on Venus kinase receptor 2 [1] was determined as 3.4 µM. For the same molecule, the result with Schistosoma mansoni [5], in the test on Schistosoma mansoni [6], with Schistosoma mansoni [7], with Schistosoma mansoni [8] and in the test on Schistosoma mansoni [9] was Active. For the same molecule, the Activity result with Schistosoma mansoni [10] was “Tde”. In addition, the IC50 on Venus kinase receptor 2 [2] turned out to be 20.1 µM.
On to `Cc1cccc(Nc2nc(NCCN)ncc2C(N)=O)c1`, for which the Kd on Venus kinase receptor 2 [1] was found to be 4.5 µM.
In the case of `Cc1cccc(Nc2nc(N[C@H]3CCCC[C@H]3N)ncc2C(N)=O)c1`, the dissociation constant (Kd) at Venus kinase receptor 2 [1] turned out to be 1.96 µM. The result in the test with Schistosoma mansoni [3] and in the test with Schistosoma mansoni [4] was Active. Also, the IC50 at Venus kinase receptor 2 [2] came out at 5.69 µM.
On to `Nc1nc(N)c2nc(-c3ccccc3)[nH]c2n1`, for which the dissociation constant Kd at Venus kinase receptor 2 [1] is 82 µM.
On to `Nc1n[nH]c2cnc(-c3ccccc3)cc12`, for which, on Venus kinase receptor 2 [1], the Kd came to 47 µM.
